The values that follow come from ChEMBL document CHEMBL4613300, “Pharmacophore-Based Virtual Screening for Identification of Negative Modulators of GLI1 as Potential Anticancer Agents” (ACS Med Chem Lett, 2020).

The source made the active and inactive calls. The rule behind the calls is not given here.

The first data set concerns the target T1, Zinc finger protein GLI1 (Homo sapiens) (UniProt P08151).
T1 sequence (whole entry): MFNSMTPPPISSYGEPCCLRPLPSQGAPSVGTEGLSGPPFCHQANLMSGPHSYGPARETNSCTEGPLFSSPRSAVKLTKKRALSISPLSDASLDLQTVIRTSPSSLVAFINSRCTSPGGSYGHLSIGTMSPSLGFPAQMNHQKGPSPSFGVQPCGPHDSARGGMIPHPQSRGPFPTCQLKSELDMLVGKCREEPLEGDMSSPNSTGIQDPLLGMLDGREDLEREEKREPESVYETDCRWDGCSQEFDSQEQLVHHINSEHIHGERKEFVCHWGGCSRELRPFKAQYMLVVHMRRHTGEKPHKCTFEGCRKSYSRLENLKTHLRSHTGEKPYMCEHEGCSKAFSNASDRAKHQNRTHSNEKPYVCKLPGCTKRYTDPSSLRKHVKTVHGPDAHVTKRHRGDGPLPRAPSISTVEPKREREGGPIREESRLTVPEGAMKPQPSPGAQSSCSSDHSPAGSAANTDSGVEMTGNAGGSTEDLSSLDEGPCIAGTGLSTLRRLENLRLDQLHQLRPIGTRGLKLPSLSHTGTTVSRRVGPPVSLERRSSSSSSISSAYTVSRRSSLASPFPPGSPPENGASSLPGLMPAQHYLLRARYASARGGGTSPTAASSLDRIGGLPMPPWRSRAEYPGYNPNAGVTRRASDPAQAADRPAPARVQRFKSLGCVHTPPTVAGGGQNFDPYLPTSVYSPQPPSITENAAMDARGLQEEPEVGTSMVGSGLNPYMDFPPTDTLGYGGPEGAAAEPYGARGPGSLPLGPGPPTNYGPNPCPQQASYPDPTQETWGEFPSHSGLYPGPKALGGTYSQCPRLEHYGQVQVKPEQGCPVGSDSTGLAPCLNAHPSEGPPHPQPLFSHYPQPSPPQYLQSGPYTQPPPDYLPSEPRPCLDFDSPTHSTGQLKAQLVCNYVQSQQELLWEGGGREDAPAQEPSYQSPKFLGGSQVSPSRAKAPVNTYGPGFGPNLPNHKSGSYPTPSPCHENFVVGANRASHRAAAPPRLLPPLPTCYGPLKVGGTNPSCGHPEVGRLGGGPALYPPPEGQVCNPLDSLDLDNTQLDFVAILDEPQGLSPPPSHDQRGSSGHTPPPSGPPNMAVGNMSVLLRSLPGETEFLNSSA
Briefly: Inhibition of GLI1 transcriptional activity in human A375 cells assessed as downregulation of Cyclin D1 mRNA expression at 5 uM incubated for 48 hrs by qPCR analysis. It counts as cell-based. To be noted: A-375. The procedure, abridged: (§1)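 A375 cells treated with compound (5 μM) or DMSO for 48 h. mRNA measured by qPCR as gene/(mean of HPRT and EIF2α) ratio, DMSO control set to 1. Mean ± SD.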
(Real-time PCR tracks product formation cycle by cycle.)
For the compound `CCOC(=O)c1c(-c2ccccc2)csc1NC(NC(=O)c1ccccc1)C(Cl)(Cl)Cl` (configuration not stated), the inhibition (usually the percentage by which the read-out fell short of the control) was “Active”.

Turning to `CC1(C)CC(NC(=O)c2cnn3c(C(F)F)cc(C4CC4)nc23)c2ccccc2O1` (configuration not stated), the inhibition result is “Active”.

For another data set, the target named is T2, Zinc finger protein GLI1 (Mus musculus) (UniProt P47806).
T2 sequence (whole entry): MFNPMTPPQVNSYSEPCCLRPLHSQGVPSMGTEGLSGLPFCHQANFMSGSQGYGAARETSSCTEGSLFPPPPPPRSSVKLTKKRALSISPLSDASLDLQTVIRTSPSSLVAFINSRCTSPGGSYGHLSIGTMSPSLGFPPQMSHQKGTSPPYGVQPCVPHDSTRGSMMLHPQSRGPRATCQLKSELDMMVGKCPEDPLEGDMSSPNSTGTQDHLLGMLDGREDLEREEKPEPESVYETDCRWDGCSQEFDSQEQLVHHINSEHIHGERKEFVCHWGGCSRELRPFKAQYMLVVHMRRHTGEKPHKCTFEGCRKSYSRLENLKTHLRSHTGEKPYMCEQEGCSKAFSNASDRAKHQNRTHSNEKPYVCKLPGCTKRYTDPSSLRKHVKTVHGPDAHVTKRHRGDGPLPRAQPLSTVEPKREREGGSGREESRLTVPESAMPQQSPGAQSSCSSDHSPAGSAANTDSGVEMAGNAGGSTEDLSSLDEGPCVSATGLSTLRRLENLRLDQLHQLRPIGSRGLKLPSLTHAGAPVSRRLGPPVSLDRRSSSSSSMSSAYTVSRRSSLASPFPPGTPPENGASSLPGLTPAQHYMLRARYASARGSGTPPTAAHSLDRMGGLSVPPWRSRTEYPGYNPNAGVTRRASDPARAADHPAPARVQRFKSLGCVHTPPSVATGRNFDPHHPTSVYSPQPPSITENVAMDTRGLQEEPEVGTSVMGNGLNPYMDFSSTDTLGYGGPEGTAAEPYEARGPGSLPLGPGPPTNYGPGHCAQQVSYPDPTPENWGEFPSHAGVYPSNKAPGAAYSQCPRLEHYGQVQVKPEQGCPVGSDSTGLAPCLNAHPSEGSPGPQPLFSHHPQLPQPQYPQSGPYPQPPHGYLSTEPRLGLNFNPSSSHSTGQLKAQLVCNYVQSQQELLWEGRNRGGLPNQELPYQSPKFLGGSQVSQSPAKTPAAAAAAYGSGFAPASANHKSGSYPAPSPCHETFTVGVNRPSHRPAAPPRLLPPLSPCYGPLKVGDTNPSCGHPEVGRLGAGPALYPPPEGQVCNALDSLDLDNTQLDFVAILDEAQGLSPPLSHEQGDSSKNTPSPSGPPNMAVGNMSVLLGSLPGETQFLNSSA
Briefly: Inhibition of GLI1 transcriptional activity in HH-responsive mouse NIH3T3 cells assessed as reduction in SAG-induced luciferase activity at 5 uM incubated for 48 hrs by luciferase reporter gene assay relative to control. It counts as cell-based.
Conditions: not given
The procedure, abridged:
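HH-responsive NIH3T3 cells carrying a GLI-dependent firefly luciferase reporter with renilla control, treated 48 h with 100 nM SAG plus compound (5 μM). Firefly/renilla ratio normalised to SAG-only cells set at 100%, reported as percent inhibition.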
In the case of `CCOC(=O)c1c(-c2ccccc2)csc1NC(NC(=O)c1ccccc1)C(Cl)(Cl)Cl` (configuration not stated), the inhibition amounted to 40%.

`O=C(NC1CCCc2ccccc21)c1cnn2c(C(F)(F)F)cc(-c3ccco3)nc12` (configuration not stated): the inhibition is 66%.

With `COc1c(O)cc2oc3cc(O)c(CC=C(C)C)c(O)c3c(=O)c2c1CC=C(C)C` [MANGOSTIN], the inhibition was found to be 43%.

For the compound `CC1(C)CC(NC(=O)c2cnn3c(C(F)F)cc(C4CC4)nc23)c2ccccc2O1` (configuration not stated), the inhibition turned out to be 40%.

As for `CCOC(=O)c1c(-c2ccccc2)csc1NC(NC(=O)c1ccco1)C(Cl)(Cl)Cl` (configuration not stated), the inhibition worked out at 51%.

Another data set deals with Daoy. Briefly: Antiproliferative activity against human DaOY cells assessed as reduction in cell viability incubated for 72 hrs by trypan blue or crystal violet staining based assay. Type of data set: functional. To be noted: Homo sapiens, Daoy, 72 h; read-out: IC50.
For the compound `CCOC(=O)c1c(-c2ccccc2)csc1NC(NC(=O)c1ccccc1)C(Cl)(Cl)Cl` (configuration not stated), the IC50 (as a rule, the concentration that gives 50% inhibition) came out at 900 nM.

For the compound `O=C(NC1CCCc2ccccc21)c1cnn2c(C(F)(F)F)cc(-c3ccco3)nc12` (configuration not stated), the half-inhibitory concentration (IC50) was determined as 5700 nM.

With `COc1c(O)cc2oc3cc(O)c(CC=C(C)C)c(O)c3c(=O)c2c1CC=C(C)C` [MANGOSTIN], the IC50 came out at 1900 nM.

As to `CC1(C)CC(NC(=O)c2cnn3c(C(F)F)cc(C4CC4)nc23)c2ccccc2O1` (configuration not stated), the IC50 came out at 2300 nM.

For `CCOC(=O)c1c(-c2ccccc2)csc1NC(NC(=O)c1ccco1)C(Cl)(Cl)Cl` (configuration not stated), the 50% inhibitory concentration (IC50) amounted to 4300 nM.

For a further data set, the system named is A-375. Briefly: Antiproliferative activity against human A375 cells assessed as reduction in cell viability incubated for 72 hrs by trypan blue or crystal violet staining based assay. It counts as functional. The note with it: Homo sapiens, A-375, 72 h; read-out: IC50.
On to `CCOC(=O)c1c(-c2ccccc2)csc1NC(NC(=O)c1ccccc1)C(Cl)(Cl)Cl` (configuration not stated), for which the IC50 was 12000 nM.

For `O=C(NC1CCCc2ccccc21)c1cnn2c(C(F)(F)F)cc(-c3ccco3)nc12` (configuration not stated), the 50% inhibitory concentration (IC50) stood at 600 nM.

With `COc1c(O)cc2oc3cc(O)c(CC=C(C)C)c(O)c3c(=O)c2c1CC=C(C)C` [MANGOSTIN], the 50% inhibitory concentration (IC50) turned out to be 2700 nM.

With `CC1(C)CC(NC(=O)c2cnn3c(C(F)F)cc(C4CC4)nc23)c2ccccc2O1` (configuration not stated), the IC50 stood at 2200 nM.

`CCOC(=O)c1c(-c2ccccc2)csc1NC(NC(=O)c1ccco1)C(Cl)(Cl)Cl` (configuration not stated): the half-maximal inhibitory concentration (IC50) was 2700 nM.

The target of the next data set is T1, Zinc finger protein GLI1 (Homo sapiens). Briefly: Inhibition of GLI1 transcriptional activity in human A375 cells assessed as downregulation of HIP1 mRNA expression at 5 uM incubated for 48 hrs by qPCR analysis. The note with it: A-375. Type of data set: cell-based. The essentials:
as §1
Take `CCOC(=O)c1c(-c2ccccc2)csc1NC(NC(=O)c1ccccc1)C(Cl)(Cl)Cl` (configuration not stated): the inhibition entry was “Active”.

Turning to `CC1(C)CC(NC(=O)c2cnn3c(C(F)F)cc(C4CC4)nc23)c2ccccc2O1` (configuration not stated), the inhibition result was “Active”.

For a further data set the target is unchanged. Briefly: Inhibition of GLI1 transcriptional activity in human A375 cells assessed as downregulation of GLI2 mRNA expression at 5 uM incubated for 48 hrs by qPCR analysis. It counts as cell-based. To be noted: A-375. The procedure, abridged:
as §1
Take `CCOC(=O)c1c(-c2ccccc2)csc1NC(NC(=O)c1ccccc1)C(Cl)(Cl)Cl` (configuration not stated): the inhibition entry was “Active”.

In the case of `CC1(C)CC(NC(=O)c2cnn3c(C(F)F)cc(C4CC4)nc23)c2ccccc2O1` (configuration not stated), the inhibition entry is “Active”.

For a further data set the target is unchanged. Briefly: Inhibition of GLI1 transcriptional activity in human A375 cells assessed as downregulation of GLI1 mRNA expression at 5 uM incubated for 48 hrs by qPCR analysis. It counts as cell-based. To be noted: A-375. The procedure, abridged: as §1
Turning to `CCOC(=O)c1c(-c2ccccc2)csc1NC(NC(=O)c1ccccc1)C(Cl)(Cl)Cl` (configuration not stated), the inhibition result is “Active”.

For the compound `CC1(C)CC(NC(=O)c2cnn3c(C(F)F)cc(C4CC4)nc23)c2ccccc2O1` (configuration not stated), the inhibition result is “Active”.

The target is the same in the next data set. Briefly: Inhibition of GLI1 transcriptional activity in human A375 cells assessed as downregulation of PTCH1 mRNA expression at 5 uM incubated for 48 hrs by qPCR analysis. Type of data set: cell-based. The note with it: A-375. The essentials:
as §1
Consider `CCOC(=O)c1c(-c2ccccc2)csc1NC(NC(=O)c1ccccc1)C(Cl)(Cl)Cl` (configuration not stated), for which the inhibition entry is “Active”.

As for `CC1(C)CC(NC(=O)c2cnn3c(C(F)F)cc(C4CC4)nc23)c2ccccc2O1` (configuration not stated), the inhibition entry is “Active”.

A further data set concerns MCF-10A. Briefly: Cytotoxicity against human MCF10A cells assessed as reduction in cell viability incubated for 72 hrs by trypan blue or crystal violet staining based assay.
Conditions: not given
Consider `CCOC(=O)c1c(-c2ccccc2)csc1NC(NC(=O)c1ccccc1)C(Cl)(Cl)Cl` (configuration not stated), for which the Activity entry is recorded as “Non-Toxic”.

For the compound `CC1(C)CC(NC(=O)c2cnn3c(C(F)F)cc(C4CC4)nc23)c2ccccc2O1` (configuration not stated), the Activity entry is “Non-Toxic”.

Another data set concerns the target T2, Zinc finger protein GLI1 (Mus musculus). Briefly: Inhibition of GLI1 transcriptional activity in HH-responsive mouse NIH3T3 cells assessed as reduction in GLI1 protein expression at 5 uM incubated for 48 hrs in presence of SAG by Western blot analysis. Type of data set: cell-based.
Conditions: not given
The procedure, abridged:
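Murine NIH3T3 cells given 100 nM SAG plus compound (5 μM) or DMSO for 48 h. Endogenous GLI1 protein measured by Western blot with HSP90 as loading control, band quantified against SAG-treated cells.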
On to `CCOC(=O)c1c(-c2ccccc2)csc1NC(NC(=O)c1ccccc1)C(Cl)(Cl)Cl` (configuration not stated), for which the inhibition entry is “Active”.

For `O=C(NC1CCCc2ccccc21)c1cnn2c(C(F)(F)F)cc(-c3ccco3)nc12` (configuration not stated), the inhibition result was “Active”.

For `COc1c(O)cc2oc3cc(O)c(CC=C(C)C)c(O)c3c(=O)c2c1CC=C(C)C` [MANGOSTIN], the inhibition entry was “Active”.

Take `CC1(C)CC(NC(=O)c2cnn3c(C(F)F)cc(C4CC4)nc23)c2ccccc2O1` (configuration not stated): the inhibition entry is “Active”.

For `CCOC(=O)c1c(-c2ccccc2)csc1NC(NC(=O)c1ccco1)C(Cl)(Cl)Cl` (configuration not stated), the inhibition result is “Active”.
